Measured values taken from article PMC6791425 (Oncoimmunology, 2019).

Legend:
[1] = biodistribution analysis in LNCaP tumor-bearing mice; assay type: in vivo, NMRI nu/nu mice; conditions: high molar activity, approximately 10 MBq
Procedure, shortened: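 Mice bearing LNCaP tumours (100–500 mm3) were injected with approximately 10 MBq of the 68Ga-labelled test compound, giving groups at high molar activity (low peptide amount) and low molar activity (high peptide amount). Organ distribution was determined in three mice per condition. Labelling was done at pH 4.2, 98°C, for 10 min in HEPES.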

[2] = biological target: PSMA expressed on LNCaP cells (Homo sapiens, UniProt Q04609); assay: competitive cell-binding assay with PSMA-positive LNCaP cells
PSMA expressed on LNCaP cells, sequence (Q04609 whole entry): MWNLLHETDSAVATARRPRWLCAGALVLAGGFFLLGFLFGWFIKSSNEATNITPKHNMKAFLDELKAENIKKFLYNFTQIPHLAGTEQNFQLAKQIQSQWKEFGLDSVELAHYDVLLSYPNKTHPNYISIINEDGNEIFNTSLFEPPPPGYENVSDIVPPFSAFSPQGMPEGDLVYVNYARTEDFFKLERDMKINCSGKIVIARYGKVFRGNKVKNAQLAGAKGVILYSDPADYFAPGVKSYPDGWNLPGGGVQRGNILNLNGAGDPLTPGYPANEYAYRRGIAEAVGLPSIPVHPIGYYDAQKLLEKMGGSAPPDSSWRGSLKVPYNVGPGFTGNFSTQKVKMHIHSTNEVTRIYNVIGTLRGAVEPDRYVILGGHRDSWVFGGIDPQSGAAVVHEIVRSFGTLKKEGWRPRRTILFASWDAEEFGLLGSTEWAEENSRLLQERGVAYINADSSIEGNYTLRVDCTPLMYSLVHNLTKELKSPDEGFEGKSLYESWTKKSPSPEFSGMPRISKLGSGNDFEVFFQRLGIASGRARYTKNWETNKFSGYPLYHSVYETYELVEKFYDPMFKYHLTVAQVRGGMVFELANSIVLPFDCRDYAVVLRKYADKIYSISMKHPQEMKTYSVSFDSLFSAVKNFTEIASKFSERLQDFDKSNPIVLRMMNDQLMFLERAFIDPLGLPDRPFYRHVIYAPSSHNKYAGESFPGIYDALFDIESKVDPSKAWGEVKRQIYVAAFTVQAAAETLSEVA

Tumor ([1]; LNCaP tumor)	Adrenals [1]	BAT [1]	Blood [1]	Brain [1]	Femur [1]	Heart [1]	Kidneys [1]	Liver [1]	Lung [1]	Muscle [1]	Pancreas [1]	Ratio tumor/muscle [1]	Skin [1]	Spleen [1]	Subm. gl. [1]	Testes [1]	WAT [1]	IC50 [2] [nM]	Compound
2.99 SUV (g/g)	3.11 SUV (g/g)	0.10 SUV (g/g)	0.06 SUV (g/g)	0.01 SUV (g/g)	0.04 SUV (g/g)	0.09 SUV (g/g)	50.79 SUV (g/g)	0.11 SUV (g/g)	0.45 SUV (g/g)	0.04 SUV (g/g)	0.29 SUV (g/g)	70.87	0.09 SUV (g/g)	1.53 SUV (g/g)	0.29 SUV (g/g)	0.22 SUV (g/g)	0.33 SUV (g/g)	–	O=C([O-])CN(CCN(CC(=O)[O-])Cc1cc(CCC(=O)NCCCCCC(=O)NCCCC[C@H](NC(=O)N[C@@H](CCC(=O)O)C(=O)O)C(=O)O)ccc1[O-])Cc1cc(CCC(=O)O)ccc1[O-].[68Ga+3].[OH3+] [[^68Ga]Ga-PSMA-11]
–	–	–	–	–	–	–	–	–	–	–	–	–	–	–	–	–	–	14.8 ± 1.2	O=C(O)CCc1ccc(O)c(CN(CCN(CC(=O)O)Cc2cc(CCC(=O)NCCCCCC(=O)NCCCC[C@H](NC(=O)N[C@@H](CCC(=O)O)C(=O)O)C(=O)O)ccc2O)CC(=O)O)c1 [PSMA-11]
